The record followed here is ChEMBL document CHEMBL5030522, “A Convenient Chemoenzymatic Preparation of Chimeric Macrocyclic Peptide Antibiotics with Potent Activity against Gram-Negative Pathogens” (2021).

What all share (format): functional
Assay [1] concerns Acinetobacter baumannii. The experiment in a line: Antibacterial activity against Acinetobacter baumannii ATCC 9955 assessed as inhibition of bacterial growth after 16 hrs by broth microdilution method. In short, it runs like this:
(§1)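 MIC per CLSI broth microdilution. Strains streaked from glycerol stocks on blood agar, 16 h at 37 °C. Single colonies inoculated into cation-adjusted Mueller-Hinton broth (10 mg L–1 Mg2+, 25 mg L–1 Ca2+). Peptides serially diluted in this broth with 0.002% (v/v) final polysorbate-80 in polypropylene plates. Inoculum 5 × 10^5 CFU mL–1. Plates sealed, 16 h at 37 °C, growth scored visually. MIC in μg/mL, triplicates on two separate days.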

Assay [2] has as its system Acinetobacter baumannii. Put plainly: Antibacterial activity against Acinetobacter baumannii ATCC 17978 assessed as inhibition of bacterial growth after 16 hrs by broth microdilution method. Put shortly: as §1
The test system of assay [3] is Acinetobacter baumannii. The experiment in a line: Antibacterial activity against multidrug-resistant Acinetobacter baumannii assessed as inhibition of bacterial growth after 16 hrs by broth microdilution method. In short, it runs like this: (§2)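 CLSI broth microdilution. Strains grown from glycerol stocks on blood agar 16 h at 37 °C; colonies used to inoculate CAMHB containing 10 mg L–1 Mg2+ and 25 mg L–1 Ca2+. Peptides dissolved in CAMHB with 0.002% (v/v) final polysorbate-80, serially diluted in polypropylene plates; inoculum 5 × 10^5 CFU mL–1. Sealed, 16 h at 37 °C, growth scored visually. MIC in μg/mL; three or more measurements on multiple days.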

For assay [4], the system named is Klebsiella pneumoniae. Put plainly: Antibacterial activity against Klebsiella pneumoniae ATCC 11228 assessed as inhibition of bacterial growth after 16 hrs by broth microdilution method. In short, it runs like this: as §1
The subject of assay [5] is Klebsiella pneumoniae. The experiment in a line: Antibacterial activity against Klebsiella pneumoniae producing NDM1 assessed as inhibition of bacterial growth after 16 hrs by broth microdilution method. Put shortly: as §1
Assay [6] has as its system Pseudomonas aeruginosa. The experiment in a line: Antibacterial activity against Pseudomonas aeruginosa producing NDM1 assessed as inhibition of bacterial growth after 16 hrs by broth microdilution method. Put shortly: as §2
In assay [7] the test system is Pseudomonas aeruginosa. Put plainly: Antibacterial activity against Pseudomonas aeruginosa M-120 assessed as inhibition of bacterial growth after 16 hrs by broth microdilution method. In short, it runs like this: as §1
Assay [8] concerns Escherichia coli. Put plainly: Antibacterial activity against Escherichia coli producing NDM1 assessed as inhibition of bacterial growth after 16 hrs by broth microdilution method. In short, it runs like this: as §2
The subject of assay [9] is Escherichia coli. Put plainly: Antibacterial activity against Escherichia coli producing MCR2 assessed as inhibition of bacterial growth after 16 hrs by broth microdilution method. In short, it runs like this:
as §1

For assay [10], the system named is Escherichia coli. The experiment in a line: Antibacterial activity against Escherichia coli producing MCR3 assessed as inhibition of bacterial growth after 16 hrs by broth microdilution method. Put shortly: as §1
The subject of assay [11] is Staphylococcus aureus. Put plainly: Antibacterial activity against methicillin resistant Staphylococcus aureus USA300 by measuring MIC after 16 hrs by broth microdilution method. Put shortly:
as §2

The test system of assay [12] is Pseudomonas aeruginosa. The experiment in a line: Antibacterial activity against Pseudomonas aeruginosa ATCC 27853 assessed as inhibition of bacterial growth after 16 hrs by broth microdilution method. In short, it runs like this: as §1
The test system of assay [13] is Pseudomonas aeruginosa. The experiment in a line: Antibacterial activity against Pseudomonas aeruginosa NRZ 08418 producing NDM1 assessed as inhibition of bacterial growth after 16 hrs by broth microdilution method. In short, it runs like this:
as §1

Assay [14] has as its system Escherichia coli. Put plainly: Antibacterial activity against Escherichia coli ATCC 35218 assessed as inhibition of bacterial growth after 16 hrs by broth microdilution method. In short, it runs like this: as §1
The subject of assay [15] is Escherichia coli. The experiment in a line: Antibacterial activity against Escherichia coli producing MCR1 assessed as inhibition of bacterial growth after 16 hrs by broth microdilution method. In short, it runs like this: as §1
The test system of assay [16] is Acinetobacter baumannii. The experiment in a line: Antibacterial activity against Acinetobacter baumannii NRZ 00687 producing NDM2 assessed as inhibition of bacterial growth after 16 hrs by broth microdilution method. In short, it runs like this:
as §1

Structures are written as SMILES. Converted amounts (≈) assume the structure as drawn. Bridge positions count the residues as written; N and C are the ends. Square brackets hold non-standard residues; d marks the D form. Peptide text beside a SMILES is read from it. I, II: the chains in the order shown. Tle = CC(C)(C)[C@H](N)C(=O)O; dDab = NCC[C@@H](N)C(=O)O; hSer = N[C@@H](CCO)C(=O)O; Dab = NCC[C@H](N)C(=O)O Bounds are passed on as bounds.

In the case of `CC(C)C[C@@H]1NC(=O)[C@@H](Cc2ccccc2)NC(=O)[C@H](CCN)NC(=O)[C@@H](NC(=O)[C@H](CCN)NC(=O)[C@@H](NC(=O)[C@H](CCN)NC(=O)CC[C@@H]2NC(=O)[C@H](CCN)NC(=O)[C@H](Cc3ccc(O)cc3)NC(=O)[C@H]([C@@H](C)O)NC(=O)[C@H](C(C)C)NC(=O)[C@@H]3CCCN3C(=O)[C@@H](C)NC(=O)[C@H](CO)NC(=O)[C@H](C)NC(=O)[C@H](C(C)(C)C)NC(=O)[C@H](CCO)NC(=O)[C@H](Cc3c[nH]c4ccccc34)NC(=O)[C@H](CCO)NC(=O)[C@@H](CCN)NC2=O)[C@@H](C)O)CCNC(=O)[C@H]([C@@H](C)O)NC(=O)[C@H](CCN)NC(=O)[C@H](CCN)NC1=O` (I: cyclo([dDab][hSer]W[hSer][Tle]AS[dA]PVTY[Dab]E) / II: [Dab]T[Dab][Dab][Dab][dF]L[Dab][Dab]T; amide I:14-II:N; lactam II:4-II:C), the minimum inhibitory concentration (MIC) in [1] came to 0.2 µg/mL (≈ 0.0779 µM); in assay [2], 0.4 µg/mL (≈ 0.156 µM); in assay [3], 0.4 µg/mL (≈ 0.156 µM); in [4], 0.2 µg/mL (≈ 0.0779 µM); in [5], 0.4 µg/mL (≈ 0.156 µM); in [6], 0.8 µg/mL (≈ 0.312 µM). Moreover, the minimum inhibitory concentration (MIC) in [7] is 1.6 µg/mL (≈ 0.624 µM); in assay [8], 0.1 µg/mL (≈ 0.039 µM); in assay [9] it was 0.4 µg/mL (≈ 0.156 µM); in [10], 0.4 µg/mL (≈ 0.156 µM); in assay [11] it was more than 6.4 µg/mL.
In the case of `CC[C@H](C)CCCCC(=O)N[C@@H](CCN)C(=O)N[C@H](C(=O)N[C@@H](CCN)C(=O)N[C@H]1CCNC(=O)[C@H]([C@@H](C)O)NC(=O)[C@H](CCN)NC(=O)[C@H](CCN)NC(=O)[C@H](CC(C)C)NC(=O)[C@@H](CC(C)C)NC(=O)[C@H](CCN)NC1=O)[C@@H](C)O`, the minimum inhibitory concentration (MIC) in [1] was 0.4 µg/mL (≈ 0.342 µM); in [2], 0.4 µg/mL (≈ 0.342 µM); in assay [3] it was 0.4 µg/mL (≈ 0.342 µM); in assay [4] it was 0.1 µg/mL (≈ 0.0855 µM); in assay [5], 1.6 µg/mL (≈ 1.37 µM); in assay [12], 1.6 µg/mL (≈ 1.37 µM). The MIC was found to be 0.8 µg/mL (≈ 0.684 µM) in assay [13]; 0.4 µg/mL (≈ 0.342 µM) in assay [6]; 0.8 µg/mL (≈ 0.684 µM) in assay [7]; 0.1 µg/mL (≈ 0.0855 µM) in assay [14]; 0.1 µg/mL (≈ 0.0855 µM) in assay [8]; 3.2 µg/mL (≈ 2.74 µM) in [15]. Besides, the MIC in assay [9] was more than 6.4 µg/mL; in assay [10], 3.2 µg/mL (≈ 2.74 µM); in assay [11], more than 6.4 µg/mL; in assay [16], 0.2 µg/mL (≈ 0.171 µM).
